Experiments:
Staphylococcus aureus [1] = assay: Potentiation of vancomycin-mediated reduction in CFU per biofilm of Staphylococcus aureus Mu50 preincubated for 20 hrs followed by vancomycin addition measured after 24 hrs; type: functional, organism-based
How it was run: (§1)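 Inoculum: overnight MH culture resuspended in 2× MH at OD590 0.2. Analogue present during 4 h adhesion at 37 °C, then after a saline wash for 20 h more at 37 °C. Biofilms then rinsed and exposed to vancomycin (20 μg/ml) alone in saline for 24 h at 37 °C. Line 5 uses analogue at 100 μM; line 4 uses lower concentrations, with EC50 as the level doubling vancomycin killing. CFU/biofilm counted by plating after vortex/sonication, as % reduction vs untreated control. n ≥ 9.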

Staphylococcus aureus [2] = assay: Potentiation of vancomycin-mediated reduction in CFU per biofilm of Staphylococcus aureus Mu50 after 24 hrs; type: functional, organism-based; details: Mu50, 24 h
Staphylococcus aureus [3] = assay: Growth inhibition of Staphylococcus aureus Mu50 after 20 hrs by broth microdilution method; type: organism-based; details: in vitro
How it was run: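 S. aureus Mu50 grown in Mueller–Hinton broth at 37 °C, aerobic; MICs determined in triplicate in flat-bottom 96-well microtiter plates following an earlier published method.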

Staphylococcus aureus [4] = assay: Potentiation of vancomycin-mediated reduction in CFU per biofilm of Staphylococcus aureus Mu50 preincubated with compound at 100 uM for 20 hrs followed by vancomycin addition measured after 24 hrs (reference value: 30 +/- 14%); type: functional; parameters: scale not given: the % may be the effect or the level left; how it was run: as §1
Staphylococcus aureus [5] = assay: Potentiation of vancomycin-mediated reduction in CFU per biofilm of Staphylococcus aureus Mu50 at 100 uM after 24 hrs (reference value: 30 +/- 14%); type: functional; parameters: scale not given: the % may be the effect or the level left

EC50 (Staphylococcus aureus [1]) [µM]	EC50 (Staphylococcus aureus [2]) [µM]	SMILES	MIC (Staphylococcus aureus [3]) [µM]	Activity (Staphylococcus aureus [4]) [%]	Activity (Staphylococcus aureus [5]) [%]
–	–	O=C(NC[C@]1(O)CO[C@H](CNS(=O)(=O)C(F)(F)F)[C@H]1O)c1ccccc1	> 500	71	57
224	> 250	O=C(NC[C@@H]1OC[C@@](O)(CNC(=O)c2ccccc2)[C@@H]1O)c1ccccc1	> 500	48	44
–	–	O=C(NC[C@]1(O)CO[C@H](CNS(=O)(=O)c2ccc(-c3ccccc3)cc2)[C@H]1O)c1ccccc1	> 500	84	83
–	–	O=C(NC[C@]1(O)CO[C@H](Cn2cc(-c3ccccc3)nn2)[C@H]1O)c1ccccc1	> 500	46	66
–	–	O=C(NC[C@]1(O)CO[C@H](CNC(=S)Nc2ccccc2)[C@H]1O)c1ccccc1	> 500	80	73
97	124	O=C(NC[C@H]1OC[C@@](O)(CNC(=O)c2ccccc2)[C@@H]1O)c1ccccc1	> 500	66	65
–	–	CS(=O)(=O)NC[C@H]1OC[C@@](O)(CNC(=O)c2ccccc2)[C@@H]1O	> 500	69	62
26.4	56.7	O=C(NC[C@]1(O)CO[C@H](CNC(=O)c2ccccc2OC(F)(F)F)[C@H]1O)c1ccccc1	> 500	78	69
41.2	45.1	O=C(NC[C@]1(O)CO[C@H](CNCc2ccccc2)[C@H]1O)c1ccccc1	> 500	81	78
8.5	24.3	CN(C[C@H]1OC[C@@](O)(CNC(=O)c2ccccc2)[C@@H]1O)C(=O)c1ccccc1	> 500	94	90
31	25.7	O=C(NC[C@]1(O)CO[C@H](CNC(=O)c2ccccc2OC(F)F)[C@H]1O)c1ccccc1	> 500	81	78
1.9	20.4	O=C(NC[C@]1(O)CO[C@H](CNC(=O)c2ccccc2I)[C@H]1O)c1ccccc1	> 500	96	84
–	–	CC(C)S(=O)(=O)NC[C@H]1OC[C@@](O)(CNC(=O)c2ccccc2)[C@@H]1O	> 500	72	67
–	–	Cc1ccc(S(=O)(=O)NC[C@H]2OC[C@@](O)(CNC(=O)c3ccccc3)[C@@H]2O)cc1	> 500	83	74
57.7	60.2	O=C(NC[C@]1(O)CO[C@H](CN2Cc3ccccc3C2=O)[C@H]1O)c1ccccc1	> 500	75	70
–	–	CCS(=O)(=O)NC[C@H]1OC[C@@](O)(CNC(=O)c2ccccc2)[C@@H]1O	> 500	49	47
–	–	O=C(NC[C@]1(O)CO[C@H](Cn2nncc2-c2ccccc2)[C@H]1O)c1ccccc1	> 500	53	26
–	–	O=C(NC[C@]1(O)CO[C@H](CNS(=O)(=O)c2ccccc2)[C@H]1O)c1ccccc1	> 500	78	69
–	–	O=C(NC[C@H]1OC[C@@](O)(CNC(=O)c2ccccc2)[C@@H]1O)Nc1ccccc1	> 500	76	81
–	–	O=C(NC[C@]1(O)CO[C@H](CNS(=O)(=O)c2ccccc2Cl)[C@H]1O)c1ccccc1	> 500	65	73
23.5	27.8	O=C(NC[C@]1(O)CO[C@H](CNS(=O)(=O)c2ccc(Cl)cc2)[C@H]1O)c1ccccc1	> 500	86	85
9.8	19.7	O=C(NC[C@]1(O)CO[C@H](CNC(=O)c2ccccc2Br)[C@H]1O)c1ccccc1	> 500	96	82

SMILES	EC50 (Staphylococcus aureus [1]) [µM]	EC50 (Staphylococcus aureus [2]) [µM]	MIC (Staphylococcus aureus [3]) [µM]	Activity (Staphylococcus aureus [4]) [%]	Activity (Staphylococcus aureus [5]) [%]
O=C(NC[C@]1(O)CO[C@H](CNC(=O)c2ccccc2Cl)[C@H]1O)c1ccccc1	0.389	0.389	–	–	–
O=C(OC[C@H]1OC(O)[C@@](O)(COC(=O)c2cc(O)c(O)c(O)c2)[C@@H]1O)c1cc(O)c(O)c(O)c1 (stereo partly drawn) [HAMAMELITANNIN]	146	165	> 500	57	57
